Measurements: ChEMBL document CHEMBL1208790, “Exploration of a new series of CCR5 antagonists: multi-dimensional optimization of a sub-series containing N-substituted pyrazoles” (Bioorg Med Chem Lett, 2010)

Assay: Lipophilicity, log D of the compound at pH 7 by shake flask method
Type: physicochemical
Details: buffer
Summary of the method: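 High-throughput shake-flask log D determination at pH 7.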

Compound | logD
Cc1ncnc(C)c1C(=O)N1C[C@H]2CN(CC[C@H](NC(=O)C3CCCC3)c3ccccc3)C[C@H]2C1 | 1.37
Cc1cc(C#N)nc(C)c1C(=O)N1C[C@H]2CN(CC[C@H](NC(=O)C3CCCC3)c3ccccc3)C[C@H]2C1 | 1.89
Cc1ccnc(C)c1C(=O)N1C[C@H]2CN(CC[C@H](NC(=O)C3CCCC3)c3ccccc3)C[C@H]2C1 | 1.9
Cc1nn(-c2ccccc2)c(C)c1C(=O)N1C[C@H]2CN(CC[C@H](NC(=O)C3CCCC3)c3ccccc3)C[C@H]2C1 | 2.92
